Published values of several laboratories.
Medium: plasma

SMILES	host	route	dose	setting	quantity	value
CO[C@H]1CC[C@H](N2C(=O)CNc3ncc(-c4ccc(C(C)(C)O)nc4)nc32)CC1	human	oral	15 mg	multiple doses, patients	AUC(0-t)	383 ng·h/mL
CCc1nc2c(C)cc(N3CCN(CC(=O)N4CC(O)C4)CC3)cn2c1N(C)c1nc(-c2ccc(F)cc2)c(C#N)s1	human	oral	150 mg	single dose, fed, healthy volunteers	AUC(0-inf)	6700 ng·h/mL
COc1cc(C(=O)NC2CCN(C)CC2)c(F)cc1Nc1ncc(C(F)(F)F)c(Oc2cccc3c2C(=O)N(C)C3)n1	human	oral	200 mg	multiple doses, once daily, steady state, patients	AUC	43.7 µM·h
Cn1cc(-c2ccc(S(=O)(=O)[C@@H]3C[C@@H](C(=O)NC4(C#N)CC4)N(C(=O)C4(C(F)(F)F)CC4)C3)c(C(F)(F)F)c2)cn1	human	oral	10 mg	single dose, fasted, healthy volunteers	AUC(0-inf)	995 ng·h/mL
Cc1ccc(C(=O)N(CCCN)[C@@H](c2oc3cc(Cl)ccc3c(=O)c2Cc2ccccc2)C(C)C)cc1	human	intravenous	4 mg/m²	single dose, patients, infusion	AUC	5160 ng·h/mL
CC(C)(O)c1ccccc1-c1ccc2[nH]c(/C=C/c3ccc(C(F)(F)F)cc3)nc2c1	male human	oral	30 mg	single dose, fasted, healthy volunteers	AUC(0-t)	5160 ng·h/mL
Cn1c(=O)oc2ccc(-c3ccc(C[C@@H](C#N)NC(=O)[C@@H]4CNCCCO4)cc3)cc21	male human	oral	35 mg	single dose, healthy volunteers	AUC	13.2 µM·h
COc1ccc([C@@H]2CN(C(=O)[C@@H](O)CO)C[C@@]2(C)[C@@H](C)O)cc1OC1CN(c2ccc(C)cn2)C1	human	oral	40 mg	single dose, healthy volunteers	AUC(0-t)	7650 ng·h/mL
CO[C@@H]1[C@H](OC(=O)N2CC(CCN3CCOCC3)C2)CC[C@]2(CO2)[C@H]1[C@@]1(C)O[C@@H]1CC=C(C)C	human	subcutaneous	4.8 mg	single dose, healthy volunteers	AUC(0-t)	21.6 ng·h/mL
COCCOc1cnc2ccn([C@H](C)c3nnc4c(F)cc(-c5cnn(C)c5)cn34)c(=O)c2c1	human	oral	300 mg	multiple doses, once daily, patients	AUC(0-t)	55900 ng·h/mL
CC(C)n1cc(C#N)c2cc(-n3cc(C(=O)O)cn3)ccc21	human	oral	200 mg	single dose, fasted, healthy volunteers	AUC(0-t)	43900 ng·h/mL
COc1cc(C(=O)NC2CCN(C)CC2)c(F)cc1Nc1ncc(C(F)(F)F)c(Oc2cccc3c2C(=O)N(C)C3)n1	human	oral	300 mg	multiple doses, once daily, steady state, patients	AUC	79.6 µM·h
